# From ChEMBL document CHEMBL3286180, “Efficacious inhaled PDE4 inhibitors with low emetic potential and long duration of action for the treatment of COPD” (J Med Chem, 2014)
# Activity calls are given as the source filed them. The calls are words filed in the database; no cut-off is given here.
# How the values were obtained:
# [1] = Aqueous solubility of the compound at pH 7.4; assay type: physicochemical; settings: aqueous medium
# [2] = target: 3',5'-cyclic-AMP phosphodiesterase 4B (Homo sapiens, UniProt Q07343); assay: Inhibition of human recombinant PDE4B using [3H]cAMP by packard topcount scintillation counting analysis
# Cytochrome P450 3A4 = Cytochrome P450 3A4 (Homo sapiens, UniProt P08684); assay: Inhibition of CYP3A4 (unknown origin); assay type: ADME
# [3] = Half life in rat at 1 mg/kg, iv; assay type: ADME, organism-based; parameters: dose 1 mg/kg, route intravenous; settings: in vivo
# In short: (§1)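 Rat pharmacokinetics were run at 1 mg/kg, given iv or by intratracheal instillation, with 2−3 animals per study.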
# [4] = Clearance in rat at 1 mg/kg, iv; assay type: ADME, organism-based; parameters: dose 1 mg/kg, route intravenous; settings: in vivo; in short: as §1
# Cytochrome P450 2D6 = Cytochrome P450 2D6 (Homo sapiens, UniProt P10635); assay: Inhibition of CYP2D6 (unknown origin); assay type: ADME
# Cytochrome P450 2C9 = Cytochrome P450 2C9 (Homo sapiens, UniProt P11712); assay: Inhibition of CYP2C9 (unknown origin); assay type: ADME
# PBMC = assay: Antiinflammatory activity in human PBMC assessed as inhibition of LPS-induced TNFalpha production after 20 hrs by fluorescence linked immunosorbant assay; assay type: functional, cell-based
# [5] = Volume of distribution at steady state in rat at 1 mg/kg, iv; assay type: ADME, organism-based; parameters: dose 1 mg/kg, route intravenous; settings: in vivo, read-out: Vdss
# Rattus norvegicus [6] = assay: Apparent volume of distribution in rat at 1 mg/kg, iv; assay type: ADME, organism-based; parameters: dose 1 mg/kg, route intravenous; settings: in vivo; in short: as §1
# [7] = Fraction unbound in human plasma; assay type: ADME, cell-free
# [8] = Lipophilicity, log D of the compound; assay type: physicochemical; settings: octanol/water
# Cytochrome P450 2C19 = Cytochrome P450 2C19 (Homo sapiens, UniProt P33261); assay: Inhibition of CYP2C19 (unknown origin); assay type: ADME
# Cytochrome P450 1A2 = target: T1, Cytochrome P450 1A2 (Homo sapiens, UniProt P05177); assay: Inhibition of CYP1A2 (unknown origin); assay type: ADME
# T1 sequence (P05177 whole entry): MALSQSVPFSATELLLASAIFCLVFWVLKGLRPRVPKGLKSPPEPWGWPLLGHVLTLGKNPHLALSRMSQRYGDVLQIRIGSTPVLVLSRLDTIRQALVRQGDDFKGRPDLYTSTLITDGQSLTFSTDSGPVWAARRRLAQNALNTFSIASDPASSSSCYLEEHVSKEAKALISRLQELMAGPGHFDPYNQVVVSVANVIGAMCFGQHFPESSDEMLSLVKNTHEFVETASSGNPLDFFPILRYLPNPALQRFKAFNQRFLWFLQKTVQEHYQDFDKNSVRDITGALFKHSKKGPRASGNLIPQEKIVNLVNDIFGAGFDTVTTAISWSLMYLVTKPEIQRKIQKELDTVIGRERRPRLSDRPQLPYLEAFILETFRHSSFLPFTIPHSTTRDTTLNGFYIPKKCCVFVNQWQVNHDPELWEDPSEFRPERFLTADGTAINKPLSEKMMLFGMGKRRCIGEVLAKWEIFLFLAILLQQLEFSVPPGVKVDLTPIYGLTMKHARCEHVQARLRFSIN
# Rattus norvegicus [9] = assay: Antiinflammatory activity in Sprague-Dawley rat assessed as inhibition of LPS-induced bronchoalveolar lavage neutrophils at 0.01 mg/ml, inhalation administered as nebulized suspension; assay type: functional
# In short: (§2)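 Rats were given the compound as an aqueous nebulized aerosol by nose-only inhalation 30 min before LPS challenge. Dose is expressed as mg/mL nebulizer concentration. Lung neutrophilia was the readout, and terminal lung concentration (nM) was measured. Groups held 8−10 animals per treatment.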
# Rattus norvegicus [10] = assay: Antiinflammatory activity in Sprague-Dawley rat assessed as inhibition of LPS-induced bronchoalveolar lavage neutrophils at 0.03 mg/ml, inhalation administered as nebulized suspension; assay type: functional, organism-based; in short: as §2
# Rattus norvegicus [11] = assay: Antiinflammatory activity in Sprague-Dawley rat assessed as inhibition of LPS-induced bronchoalveolar lavage neutrophils at 0.03 to 3 mg/ml, inhalation administered as nebulized suspension; assay type: functional, organism-based; in short: as §2
# Rattus norvegicus [12] = assay: Antiinflammatory activity in Sprague-Dawley rat assessed as inhibition of LPS-induced bronchoalveolar lavage neutrophils at 145 to 5238 particles/cm'3, inhalation administered as dry powder; assay type: functional, organism-based
# Rattus norvegicus [13] = assay: Antiinflammatory activity in Sprague-Dawley rat assessed as inhibition of LPS-induced bronchoalveolar lavage neutrophils measured as LPS duration at 0.03 to 3 mg/ml, inhalation administered as nebulized suspension; assay type: functional, organism-based
# In short: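 Duration protocol: rats received a nose-only inhalation of nebulized aqueous compound solution 12 h before LPS challenge. Dose is expressed as mg/mL nebulizer concentration. Readout was LPS-induced pulmonary neutrophilia, with terminal lung concentration (nM) measured. Groups held 8−10 animals per treatment.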
# Blood = assay: tissue or blood; settings: Rattus norvegicus, 20 h, read-out: pIC50 (converted)
# Rattus norvegicus [14] = assay: Antiinflammatory activity in Sprague-Dawley rat assessed as inhibition of LPS-induced bronchoalveolar lavage neutrophils at lung exposure 1000 to 6000 particles/cm'3, inhalation administered as dry powder; assay type: functional, organism-based
# [15] = Intrinsic clearance in human liver microsomes; assay type: ADME; settings: read-out: CLH
# [16] = Intrinsic clearance in rat hepatocytes measured per 10^6 cells; assay type: ADME, cell-based, Hepatocyte; settings: read-out: CLH
# [17] = Fraction unbound in rat plasma; assay type: ADME, cell-free
# 3',5'-cyclic-AMP phosphodiesterase 4B, sequence (Q07343 whole entry): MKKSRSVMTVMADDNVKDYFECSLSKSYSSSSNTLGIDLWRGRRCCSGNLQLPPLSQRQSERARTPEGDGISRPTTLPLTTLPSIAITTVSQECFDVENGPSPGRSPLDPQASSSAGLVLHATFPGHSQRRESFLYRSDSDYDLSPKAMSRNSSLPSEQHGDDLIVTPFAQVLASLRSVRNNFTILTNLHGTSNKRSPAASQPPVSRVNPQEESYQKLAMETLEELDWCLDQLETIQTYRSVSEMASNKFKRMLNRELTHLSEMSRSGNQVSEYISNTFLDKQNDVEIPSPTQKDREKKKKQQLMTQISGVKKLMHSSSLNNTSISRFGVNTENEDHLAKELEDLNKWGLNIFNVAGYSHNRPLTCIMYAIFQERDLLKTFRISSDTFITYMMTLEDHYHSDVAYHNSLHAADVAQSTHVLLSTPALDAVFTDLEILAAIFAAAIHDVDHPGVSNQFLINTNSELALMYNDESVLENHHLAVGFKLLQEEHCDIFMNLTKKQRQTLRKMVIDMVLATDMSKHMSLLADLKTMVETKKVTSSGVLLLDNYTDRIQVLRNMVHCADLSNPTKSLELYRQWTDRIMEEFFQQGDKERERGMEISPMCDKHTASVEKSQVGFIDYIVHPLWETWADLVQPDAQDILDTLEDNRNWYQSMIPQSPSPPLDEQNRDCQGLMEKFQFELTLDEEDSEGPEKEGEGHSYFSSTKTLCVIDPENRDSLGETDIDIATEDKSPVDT
# Cytochrome P450 3A4, sequence (P08684 whole entry): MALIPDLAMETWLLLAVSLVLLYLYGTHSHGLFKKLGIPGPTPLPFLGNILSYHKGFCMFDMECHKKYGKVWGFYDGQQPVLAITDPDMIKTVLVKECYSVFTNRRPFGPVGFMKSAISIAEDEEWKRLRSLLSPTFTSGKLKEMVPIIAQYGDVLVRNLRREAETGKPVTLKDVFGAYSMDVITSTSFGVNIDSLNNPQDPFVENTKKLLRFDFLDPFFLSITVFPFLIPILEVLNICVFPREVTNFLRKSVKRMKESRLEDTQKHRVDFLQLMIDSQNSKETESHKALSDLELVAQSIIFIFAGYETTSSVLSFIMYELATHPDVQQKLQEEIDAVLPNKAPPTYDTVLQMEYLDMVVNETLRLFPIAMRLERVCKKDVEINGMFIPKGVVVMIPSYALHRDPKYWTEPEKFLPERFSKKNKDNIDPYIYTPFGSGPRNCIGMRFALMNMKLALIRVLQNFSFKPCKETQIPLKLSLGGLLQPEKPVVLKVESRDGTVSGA
# Cytochrome P450 2C19, sequence (P33261 whole entry): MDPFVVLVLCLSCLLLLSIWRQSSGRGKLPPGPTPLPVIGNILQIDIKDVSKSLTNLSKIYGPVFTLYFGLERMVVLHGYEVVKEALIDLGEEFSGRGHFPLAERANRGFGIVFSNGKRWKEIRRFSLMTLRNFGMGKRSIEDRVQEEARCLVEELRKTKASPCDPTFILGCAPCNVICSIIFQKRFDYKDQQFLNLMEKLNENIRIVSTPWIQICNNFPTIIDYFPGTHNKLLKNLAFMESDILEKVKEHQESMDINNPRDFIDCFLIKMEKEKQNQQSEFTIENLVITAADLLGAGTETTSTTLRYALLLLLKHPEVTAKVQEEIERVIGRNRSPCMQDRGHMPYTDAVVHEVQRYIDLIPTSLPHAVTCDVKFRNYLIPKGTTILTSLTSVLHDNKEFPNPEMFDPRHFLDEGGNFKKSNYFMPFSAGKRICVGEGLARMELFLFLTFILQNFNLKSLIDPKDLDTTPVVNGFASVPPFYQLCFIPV
# Cytochrome P450 2D6, sequence (P10635 whole entry): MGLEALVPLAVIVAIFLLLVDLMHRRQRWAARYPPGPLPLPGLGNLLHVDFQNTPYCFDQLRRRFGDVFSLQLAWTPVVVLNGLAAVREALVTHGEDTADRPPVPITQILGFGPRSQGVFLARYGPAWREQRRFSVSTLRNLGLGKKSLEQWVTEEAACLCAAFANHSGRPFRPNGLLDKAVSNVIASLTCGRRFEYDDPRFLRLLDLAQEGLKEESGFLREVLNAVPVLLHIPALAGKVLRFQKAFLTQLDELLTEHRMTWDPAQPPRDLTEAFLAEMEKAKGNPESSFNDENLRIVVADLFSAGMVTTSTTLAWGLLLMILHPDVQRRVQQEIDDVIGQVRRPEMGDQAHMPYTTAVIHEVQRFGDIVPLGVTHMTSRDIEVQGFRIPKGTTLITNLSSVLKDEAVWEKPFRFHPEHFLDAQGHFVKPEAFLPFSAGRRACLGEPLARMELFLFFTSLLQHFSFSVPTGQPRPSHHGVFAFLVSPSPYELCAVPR
# Cytochrome P450 2C9, sequence (P11712 whole entry): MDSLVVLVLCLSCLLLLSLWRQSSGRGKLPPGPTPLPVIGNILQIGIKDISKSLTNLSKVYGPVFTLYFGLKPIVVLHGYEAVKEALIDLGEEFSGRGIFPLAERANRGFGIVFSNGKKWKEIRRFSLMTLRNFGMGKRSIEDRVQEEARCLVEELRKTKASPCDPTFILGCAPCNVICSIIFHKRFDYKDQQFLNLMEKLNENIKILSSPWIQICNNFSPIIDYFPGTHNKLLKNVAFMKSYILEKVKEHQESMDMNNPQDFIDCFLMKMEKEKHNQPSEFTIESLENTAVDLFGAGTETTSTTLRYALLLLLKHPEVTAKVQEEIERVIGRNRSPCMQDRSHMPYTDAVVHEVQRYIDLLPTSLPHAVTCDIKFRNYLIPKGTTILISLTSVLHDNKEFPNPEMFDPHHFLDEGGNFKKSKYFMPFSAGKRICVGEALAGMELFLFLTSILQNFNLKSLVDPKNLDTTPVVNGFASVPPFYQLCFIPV
Structure (SMILES),solubility [1] [µM],IC50 [2] [nM],fraction unbound [7],logD [8],IC50 (PBMC) [nM],further results
Cc1csc(C(=O)N[C@H]2CC[C@@H](NC(=O)c3cc(F)cnc3Oc3cccc(-c4ccc(CN5C[C@@H](C)N[C@@H](C)C5)cc4CN4CCOCC4)c3)CC2)n1.O=C(O)C(F)(F)F,> 1400,,,,,
O=C(N[C@H]1CC[C@@H](NC(=O)c2nc3ccccc3[nH]c2=O)CC1)c1cc(F)cnc1Oc1cccc(-c2ccc(O)cc2CN2CCOCC2)c1,,0.316,,,,
Cc1nc(C(=O)N[C@H]2CC[C@@H](NC(=O)c3cc(F)cnc3Oc3cccc(-c4ccc(CN5C[C@@H](C)N[C@@H](C)C5)cc4)c3)CC2)cs1,,,,,,pIC50 [2]: 10.2
Cc1cccc2nc(C(=O)N[C@H]3CC[C@@H](NC(=O)c4cc(F)cnc4Oc4cccc(-c5ccc(CN6C[C@@H](C)N[C@@H](C)C6)cc5)c4)CC3)cn12,460,,0.012,2.7,0.126,IC50 (Cytochrome P450 3A4): > 1000 nM; half-life [3]: 5.3 h; clearance [4]: 61 mL/min/kg; IC50 (Cytochrome P450 2D6): > 1000 nM; IC50 (Cytochrome P450 2C9): > 1000 nM; Vd [5]: 14 L/kg; Vz/F (Rattus norvegicus [6]): 28 L/kg; IC50 (Cytochrome P450 2C19): > 1000 nM; IC50 (Cytochrome P450 1A2): > 1000 nM
Cc1csc(C(=O)N[C@H]2CC[C@@H](NC(=O)c3cc(F)cnc3Oc3cccc(-c4ccc(CN5C[C@@H](C)N[C@@H](C)C5)cc4CN4CCOCC4)c3)CC2)n1,,,,,,inhibition (Rattus norvegicus [9]): Active; inhibition (Rattus norvegicus [10]): Active

# Now from value to molecule, other results behind:
solubility [1] [µM],IC50 [2] [nM],fraction unbound [7],logD [8],Structure (SMILES),IC50 (PBMC) [nM],further results
,0.126,,,C[C@@H]1CN(Cc2ccc(-c3cccc(Oc4ncc(F)cc4C(=O)N[C@H]4CC[C@@H](NC(=O)c5ncccc5O)CC4)c3)cc2)C[C@H](C)N1,,
890,,0.12,2.4,Cc1cc(C(=O)N[C@H]2CC[C@@H](NC(=O)c3cc(F)cnc3Oc3cccc(-c4ccc(CN5C[C@@H](C)N[C@@H](C)C5)c(O)c4)c3)CC2)nn1C,,
470,,0.091,2.8,Cc1cc(C(=O)N[C@H]2CC[C@@H](NC(=O)c3cc(F)cnc3Oc3cccc(-c4cccc(CN5C[C@@H](C)N[C@@H](C)C5)c4O)c3)CC2)nn1C,3.16,
,2.51,,,O=C(N[C@H]1CC[C@@H](NC(=O)c2cc(F)cnc2Oc2cccc(-c3ccc(O)cc3CN3CCOCC3)c2)CC1)c1cncc(O)c1,,
1300,,0.11,2.4,Cc1cc(C(=O)N[C@H]2CC[C@@H](NC(=O)c3cc(F)cnc3Oc3cccc(-c4ccc(CN5C[C@@H](C)N[C@@H](C)C5)cc4)c3)CC2)nn1C,0.1,
< 1,0.631,0.0017,4.4,Cc1ccc(O)c(C(=O)N[C@H]2CC[C@@H](NC(=O)c3cc(F)cnc3Oc3ccc(F)c(F)c3)CC2)c1 [UK-500001],3.98,half-life [3]: 7.6 h; inhibition (Rattus norvegicus [11]): inactive; inhibition (Rattus norvegicus [12]): Active; clearance [4]: 97 mL/min/kg; inhibition (Rattus norvegicus [13]): inactive; IC50 (Blood): 39.8 nM; Vd [5]: 22 L/kg; inhibition (Rattus norvegicus [14]): Active; microsomal CLint [15]: 116 µL/min/mg; hepatocyte CLint [16]: 76 µL/min/1e6 cells; fraction unbound [17]: 0.017
